From PubChem BioAssay come the findings set out here.

Active and inactive are the calls of the source.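 How the source made its calls, unless noted: active means inhibition of the reporter signal at or above 50%; inactive means inhibition below 50%.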

Assay [1] can be described thus: inhibitors of TNFa-induced NFkB p65 translocation, primary screen, imaging, HUVEC, MLSMR starter and 10KST1 sets (AID 438;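 active means inhibition above 20% together with a positive visual image hit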;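 further: compound added about 3h40 before a 20 min TNFalpha stimulation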;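 on inhibition: signal is the nuclear over cytoplasmic p65 intensity ratio per well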). The following applies: HUVEC TNFa-induced p65 nuclear translocation; cell count: measured here: nuclei count (cytotoxicity indicator), at 2.08 µM; inhibition: at 2 µM, stronger effect = higher value, 0% TNFa-plus-vehicle, 100% no-TNFa wells.
Assay [2] is described as follows: inhibitors of mutant huntingtin aggregation, primary screen, imaging, exon1htt(103Q)mCFP cells, high-content imaging (AID 483;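 active means visual image review flags a hit and inhibition of aggregation exceeds 20%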;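 further: compound exposure lasted 3 days before fixation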;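 on nuclei count: percent of the per-plate median nuclei count of sample wells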). The following applies: exon1htt(103Q)mCFP cell line, aggregate imaging, at 2 µM; inhibition of aggregation: stronger effect = higher value; nuclei count: measured here: cell count, toxicity.
Assay [3] is described as follows: inhibitors of E-selectin induction by TNFa, primary screen, imaging, HUVEC, immunofluorescence, MLSMR starter and 10KST1 sets (AID 487;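 active means visually confirmed hit in the image check and inhibition above 20%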;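 on inhibition: signal is fraction of cell area covered by stained E-selectin grains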;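 on nuclei count: 100% = median nuclei count of all wells on the same plate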). The following applies: HUVEC TNFalpha-induced E-selectin immunofluorescence imaging, at 2 µM; inhibition: stronger effect = higher value; nuclei count: measured here: cell number, toxicity.
Assay [4] deals with Voltage-gated potassium channel subunit beta-2 (Rattus norvegicus) (UniProt P62483). The experiment in a line: KvBeta enzyme negative modulators, primary screen, biochemical, NADPH fluorescence (AID 622;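 active means fluorescence slope higher than the sample average by over 3 SD, cut at about -0.22 in these data, passing the limit was not always enough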;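 further: slope of raw intensity against log time taken from 70 to 1610 s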). The following applies: recombinant KvBeta, 4-cyanobenzaldehyde reduction, at 10 µM, stronger effect = higher value.
Voltage-gated potassium channel subunit beta-2 (Rattus norvegicus), sequence (P62483 whole entry, looked up): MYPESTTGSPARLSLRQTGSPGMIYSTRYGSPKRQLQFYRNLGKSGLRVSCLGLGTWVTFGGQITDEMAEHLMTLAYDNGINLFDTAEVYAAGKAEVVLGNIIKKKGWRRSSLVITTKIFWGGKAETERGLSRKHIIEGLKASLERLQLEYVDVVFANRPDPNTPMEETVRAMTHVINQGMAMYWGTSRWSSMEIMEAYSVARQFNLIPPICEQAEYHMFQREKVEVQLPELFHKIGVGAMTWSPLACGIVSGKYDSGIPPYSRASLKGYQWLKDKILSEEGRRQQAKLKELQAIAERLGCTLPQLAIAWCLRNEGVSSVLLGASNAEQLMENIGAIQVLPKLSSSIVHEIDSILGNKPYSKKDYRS
The target is the same in assay [5]. As to the kind of experiment: KvBeta positive modulators, primary screen, biochemical, NADPH fluorescence (AID 623;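 active means NADPH fluorescence slope more negative than the mean of all samples by about 3 SD, 99.7% confidence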;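 further: fluorescence intensity change per second fitted from 20 to 320 s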). The following applies: Recombinant KvBeta, NADPH fluorescence decrease slope, 10 min; at 10 µM; stronger effect = lower value.
Assay [6] concerns the target Alpha-2C adrenergic receptor (Homo sapiens) (UniProt P18825). The experiment in a line: modulators of alpha2C/GIRK thallium flux, primary screen, cell-based, HEK293 alpha2C/GIRK1/2 (AID 624;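 active means fluorescence slope after compound addition differing from the mean of all screened samples at 99.7% confidence, in either direction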;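 further: slope of fluorescence ratio to pre-addition baseline per second over 15 to 24 s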). Particulars: thallium flux BTC fluorescence, at 10 µM, actives lie on both sides.
The nature of assay [7]: inhibitors of larval lipid processing in zebrafish, primary screen, whole organism, PED6 fluorescence, gall bladder and intestine (AID 686;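 active means a full or partial loss of lipid-probe fluorescence in the fish gall bladder, intestine or both, judged by eye; inactive means no fluorescence loss, or compound toxic to the fish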;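 further: signal comes from phospholipase A2 cleavage of quenched PED6 carried via bile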). The following applies: Zebrafish larvae PED6 lipid processing, fluorescence scoring; screened at 20 µM (by protocol). A digest of the protocol: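 Doses: 20 µM single dose. Test system: live zebrafish larvae aged 5-7 days, whole organism. Quantity: five larvae per well. Measured by: By-eye fluorescence microscopy. Reagent: ingested quenched lipid PED6 at 100 nM. Read-out: visual per-well fluorescence inhibition score. Times: overnight exposure of larvae to compound plus PED6.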

A short description of assay [8]: inhibitors of Sendai virus-induced IRF3 signaling, primary screen, TLR/RLR signaling modifier project, cell-based, Sendai virus stimulus, luciferase, 10K MLSCN set (AID 602276;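 active means inhibition at or above 50% at 10 µM; inactive means inhibition below 50%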;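 further: firefly luciferase from ISG56 promoter only with Renilla not read in this screen; 0% = Sendai virus plus DMSO and 100% = medium plus DMSO without virus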). The following applies: HEK293 RL24 IRF3 luciferase reporter, at 10 µM, stronger effect = higher value.
Assay [9] in a line: inhibitors of poly I:C-induced TLR3 signaling, primary screen, cell-based, poly I:C stimulus, luciferase, 10K MLSCN set (AID 602277). The following applies: HEK293-TLR3 RL24 IRF3 luciferase reporter, at 10 µM, stronger effect = higher value. For orientation: Reporter assays use an easily measured gene product as a stand-in for the process of interest.

Alpha-2C adrenergic receptor (Homo sapiens), sequence (P18825 whole entry, looked up): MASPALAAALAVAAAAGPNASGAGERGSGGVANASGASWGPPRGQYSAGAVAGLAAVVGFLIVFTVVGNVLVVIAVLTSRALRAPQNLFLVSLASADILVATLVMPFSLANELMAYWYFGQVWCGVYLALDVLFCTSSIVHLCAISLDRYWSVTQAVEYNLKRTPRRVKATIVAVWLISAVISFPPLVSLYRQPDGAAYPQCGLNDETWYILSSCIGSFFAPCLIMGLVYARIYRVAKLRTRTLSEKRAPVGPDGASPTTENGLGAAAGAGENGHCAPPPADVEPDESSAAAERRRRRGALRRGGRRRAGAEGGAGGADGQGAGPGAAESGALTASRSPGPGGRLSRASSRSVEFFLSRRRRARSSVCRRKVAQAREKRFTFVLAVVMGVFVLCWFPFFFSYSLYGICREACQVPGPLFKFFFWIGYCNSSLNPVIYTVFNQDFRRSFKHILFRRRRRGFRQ

What is called inhibition is the relative decrease from the control value, in per cent. `CC(=O)Nc1c(O)n(C)c2ccccc12`: the cell count in assay [1] came out at 638. The inhibition in assay [1] was -24.1% (inactive); in assay [3], 25.2% (inactive); in [8] it was -8.37% (inactive); in assay [9], 2.01% (inactive). In addition, the inhibition of aggregation in assay [2] is 4.1% (inactive). The nuclei count in [2] came out at 104%; in [3], 100%. Moreover, the fluorescence slope in assay [4] is -0.445 (inactive). For the same compound, the NADPH fluorescence slope in assay [5] is 3.6e-05 (inactive). In addition, the slope in [6] is 0.00514 (inactive). Further, the call in assay [7] was inactive.

For `CC(=O)c1cccc(NC(=O)NCc2ccco2)c1`, the cell count in [1] is 385. In addition, the inhibition was 0.8% (inactive) in [1], -43.8% (inactive) in [3], -3.74% (inactive) in assay [8] and -37.3% (inactive) in assay [9]. The inhibition of aggregation in assay [2] was -4.5% (inactive). Also, the nuclei count in [2] stood at 74.6%; in [3], 79.8%. For the same compound, in [4], the fluorescence slope was -0.386 (inactive). In addition, the NADPH fluorescence slope in [5] was 6.8e-06 (inactive). Moreover, the slope in assay [6] is 0.00558 (inactive). In addition, in assay [7], the result was inactive.

Take `COc1ccccc1NC(=O)N(Cc1ccco1)Cc1cc2c(C)ccc(C)c2[nH]c1=O`: in [1], the cell count stood at 722. The inhibition in assay [1] was -11.9% (inactive); in assay [3], -13.2% (inactive); in assay [8], 12.5% (inactive); in assay [9] it was 5.06% (inactive). Also, the inhibition of aggregation in assay [2] was 2.5% (inactive). In addition, the nuclei count in [2] amounted to 98.7%; in [3], 100%. Also, the fluorescence slope in assay [4] is -0.463 (inactive). In addition, the NADPH fluorescence slope in assay [5] was -4.7e-05 (inactive). For the same compound, the slope in assay [6] was 0.00639 (inactive). The compound was called inactive in assay [7].

For `Cc1nc2ncnn2c(N2CCC(C(=O)NCC3CCCO3)CC2)c1Cc1ccccc1` (stereo unspecified), the cell count in assay [1] came to 642. Also, the inhibition was -10.1% (inactive) in assay [1], -143% (inactive) in assay [3], 8.8% (inactive) in assay [8] and 19.2% (inactive) in [9]. In assay [2], the inhibition of aggregation is -26.5% (inactive). The nuclei count was found to be 97% in assay [2] and 112% in assay [3]. The fluorescence slope in [4] was -0.407 (inactive). Also, the NADPH fluorescence slope in assay [5] is -2.8e-05 (inactive). Moreover, the slope in [6] is 0.00509 (inactive). The call in [7] was inactive.

Take `O=C1c2oc3ccccc3c(=O)c2C(c2cccnc2)N1Cc1ccco1` (stereo unspecified): the cell count in assay [1] came out at 389. For the same compound, the inhibition in [1] was -2.7% (inactive); in assay [3] it was -107% (inactive); in assay [8], -0.371% (inactive); in assay [9], 8.46% (inactive). Further, the inhibition of aggregation in assay [2] was -2.7% (inactive). Also, the nuclei count was determined as 110% in [2] and 111% in assay [3]. Besides, in assay [4], the fluorescence slope was -0.48 (inactive). The NADPH fluorescence slope in [5] is -3.2e-05 (inactive). Also, the slope in assay [6] is 0.00687 (inactive). In addition, the result in [7] was inactive.

For `CN1C(=O)c2oc3ccccc3c(=O)c2C1c1ccccn1` (stereo unspecified), the cell count in [1] came out at 404. Besides, the inhibition in [1] is 5.4% (inactive); in assay [3], -28.5% (inactive); in assay [8], 18% (inactive); in [9], 12% (inactive). For the same compound, the inhibition of aggregation in assay [2] was -16.4% (inactive). Also, the nuclei count in [2] worked out at 106%; in [3], 87.5%. Moreover, in assay [4], the fluorescence slope is -0.437 (inactive). In addition, the NADPH fluorescence slope in assay [5] is -4.2e-05 (inactive). Moreover, the slope in assay [6] was 0.00452 (inactive). The call in assay [7] was inactive.

For the compound `C=CCNc1nc2c(c(=O)n(C)c(=O)n2C)n1CCCCCC`, the cell count in assay [1] was found to be 438. For the same compound, the inhibition was 4.7% (inactive) in assay [1], 4% (inactive) in assay [3], 8.07% (inactive) in assay [8] and -34.5% (inactive) in assay [9]. Moreover, in assay [2], the inhibition of aggregation was -8% (inactive). The figures for the nuclei count in assay [2] and in assay [3] were 94.9% and 107%, respectively. Also, in assay [4], the fluorescence slope was -0.39 (inactive). For the same compound, the NADPH fluorescence slope in [5] is -3.7e-05 (inactive). In addition, the slope in assay [6] is 0.00457 (inactive). In addition, the compound was classed as inactive in assay [7].

In the case of `CC(OC(=O)CNC(=O)C12CC3CC(CC(C3)C1)C2)C(=O)Nc1ccc(N2CCOCC2)cc1` (stereo unspecified), the cell count in assay [1] was 663. Moreover, the inhibition was 4.1% (inactive) in assay [1], -47.1% (inactive) in assay [3], -2.61% (inactive) in assay [8] and -14.5% (inactive) in assay [9]. The inhibition of aggregation in assay [2] is 3.3% (inactive). Also, the nuclei count is 110% in assay [2] and 111% in [3]. Besides, in [4], the fluorescence slope is -0.448 (inactive). Besides, the NADPH fluorescence slope in [5] is -5.7e-05 (inactive). In addition, the slope in [6] is 0.00563 (inactive). Also, the compound was called inactive in assay [7].

Turning to `CCOC(=O)c1cc(CC)sc1NC(=O)COC`, in assay [1], the cell count came to 324. The inhibition in [1] is -6% (inactive); in assay [3] it was 34% (inactive); in assay [8], 2.16% (inactive); in assay [9] it was 4.15% (inactive). The inhibition of aggregation in assay [2] is -9.4% (inactive). The nuclei count in [2] came out at 86.3%; in [3], 80%. In addition, the fluorescence slope in assay [4] was -0.321 (inactive). Also, the NADPH fluorescence slope in assay [5] is -7.5e-06 (inactive). Further, in assay [6], the slope was 0.00509 (inactive). For the same compound, the compound was classed as inactive in assay [7].

Consider `COc1ccc(-n2nc3cc(C)c(N)c(Br)c3n2)cc1`, for which, in assay [1], the cell count is 336. The inhibition in assay [1] was -6.8% (inactive); in [3] it was -17.3% (inactive); in assay [8] it was -10.7% (inactive); in assay [9] it was -36.5% (inactive). Further, the inhibition of aggregation in [2] is 3.9% (inactive). Besides, the nuclei count in assay [2] came out at 59.9%; in assay [3], 83.5%. The fluorescence slope in [4] is -0.411 (inactive). For the same compound, in assay [5], the NADPH fluorescence slope was -4.9e-05 (inactive). In addition, the slope in [6] was 0.00393 (inactive). For the same compound, in [7], the call was inactive.

Take `CCOC(=O)c1sc(NC(=O)CSc2ncn(-c3ccccc3)n2)nc1C`: in [1], the cell count amounted to 527. Further, the inhibition is -6.5% (inactive) in assay [1], -8% (inactive) in assay [3], 13.7% (inactive) in assay [8] and 13% (inactive) in assay [9]. The inhibition of aggregation in assay [2] is 14.5% (inactive). The results for the nuclei count in assay [2] and in assay [3] were 102% and 69.6%, respectively. The fluorescence slope in [4] is -0.363 (inactive). Also, the NADPH fluorescence slope in [5] was 2.2e-05 (inactive). The slope in assay [6] was 0.00535 (inactive). Besides, the call in assay [7] was inactive.

In the case of `COc1ccc(NC(=O)N2CCC(c3nc(-c4cccs4)no3)CC2)cc1`, the cell count in assay [1] turned out to be 486. For the same compound, the inhibition in [1] was -35.7% (inactive); in assay [3], -41.5% (inactive); in assay [8], -1.92% (inactive); in [9], -22% (inactive). Besides, the inhibition of aggregation in assay [2] was 1.4% (inactive). Further, the nuclei count in assay [2] amounted to 56.4%; in assay [3] it was 102%. The fluorescence slope in assay [4] was -0.36 (inactive). In addition, the NADPH fluorescence slope in assay [5] is -5.2e-05 (inactive). Further, the slope in assay [6] is 0.00458 (inactive). The result in assay [7] was inactive.

Take `COc1ccc(NC(=O)Nc2ccc(N3CCCC3=O)cc2)cc1OC`: the cell count in assay [1] is 462. Also, the inhibition in [1] is 4% (inactive); in assay [3], -4.9% (inactive); in [8], 4.01% (inactive); in assay [9] it was -16.1% (inactive). Besides, the inhibition of aggregation in [2] is -6.3% (inactive). Besides, the nuclei count in assay [2] was 102%; in assay [3], 120%. Also, the fluorescence slope in assay [4] is -0.368 (inactive). Further, the NADPH fluorescence slope in assay [5] is -3.2e-05 (inactive). Also, the slope in [6] was 0.0047 (inactive). In addition, the compound was called inactive in assay [7].
